The source made the active and inactive calls. The calls are words filed in the database; no cut-off is given here.
Assays:
Enterococcus faecium [1] = assay: Antibacterial activity against vancomycin-resistant VanA phenotype of Enterococcus faecium ATCC 51559 assessed as leakage of intracellular potassium ion at 10 uM measured for 10 mins by PBFI-AM dye-based spectrofluorometric analysis; assay type: functional, organism-based
Summary of the method: (§1)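 Mid-log (6 h) cells washed twice and resuspended in 10 mM HEPES pH 7.2 with 0.5% glucose. Signal stabilized 60 s at RT, then 1 μM PBFI-AM added and a 2 min baseline recorded before compound.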

HeLa = assay: Cytotoxicity against human HeLa cells assessed as cell survival up to 100 uM after 24 hrs by MTT assay; assay type: cell-based
Summary of the method: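 HeLa cells grown in DMEM with 10% FBS to 70–80% confluency, then exposed to serially diluted compounds for 24 h at 37 °C, 5% CO2. MTT (5 mg/mL solution) added for 3 h, formazan dissolved in DMSO, A570 read. Survival calculated relative to untreated and 10% Triton X-100 controls.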

Enterococcus faecium [2] = assay: Potency index, ratio of dalbavancin MIC90 to compound MIC for vancomycin-resistant VanA phenotype of Enterococcus faecium ATCC 51559; assay type: functional
Staphylococcus aureus [3] = assay: Antibacterial activity against vancomycin-intermediate-resistant Staphylococcus aureus assessed as growth inhibition by broth microdilution method; assay type: functional
Summary of the method: (§2)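 Broth microdilution per CLSI; compounds serially diluted in sterile water, added to bacteria at 10^5 CFU/mL (diluted from 6 h cultures). Incubated at 37 °C, OD600 read. Triplicate wells, experiment done at least twice. Mean OD plotted against concentration and fitted sigmoidally; MIC taken where OD matches the no-bacteria control.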

Staphylococcus aureus [4] = assay: Antibacterial activity against methicillin-resistant Staphylococcus aureus ATCC 33591 assessed as growth inhibition by broth microdilution method; assay type: functional; summary of the method: as §2
Staphylococcus aureus [5] = assay: Antibacterial activity against methicillin-resistant Staphylococcus aureus ATCC 33591 assessed as growth inhibition measured after 52 serial passages; assay type: functional, organism-based
Summary of the method: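 Serial passage: the MIC assay is run against MRSA, then cells from the one-half-MIC well of the previous assay are harvested and inoculated into fresh yeast-dextrose broth for the next MIC assay after 24 h incubation. Repeated for […] passages; MIC plotted against passage number and fold increase in MIC determined.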

Enterococcus faecium [6] = assay: Antibacterial activity against vancomycin-resistant VanA phenotype of Enterococcus faecium ATCC 51559 assessed as induction of membrane depolarization measured at < 3 mins by DiSC3(5) dye-based spectrofluorometric analysis; assay type: functional, organism-based
Summary of the method: (§3)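 Membrane potential assay with DiSC3(5): dye added to cells until maximal uptake, seen as a fluorescence minimum (about 10 min). Compounds then added and depolarization followed as the fluorescence increase over a further 10 min.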

Enterococcus faecium [7] = assay: Antibacterial activity against vancomycin-resistant VanA phenotype of Enterococcus faecium ATCC 51559 assessed as growth inhibition by broth microdilution method; assay type: functional; summary of the method: as §2
Staphylococcus aureus [8] = assay: Antibacterial activity against methicillin-resistant Staphylococcus aureus ATCC 33591 assessed as induction of membrane depolarization measured at < 3 mins by DiSC3(5) dye-based spectrofluorometric analysis; assay type: functional, organism-based; summary of the method: as §3
Enterococcus faecium [9] = assay: Antibacterial activity against vancomycin-resistant VanA phenotype of Enterococcus faecium ATCC 51559 assessed as induction of cytoplasmic membrane permeabilization at 10 uM measured for 10 mins by propidium iodide uptake assay; assay type: functional, organism-based
Summary of the method: (§4)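 Mid-log (6 h) cells harvested at 4 °C, washed and resuspended in PBS pH 7.2. Compound added to cells with 10 μM propidium iodide. Fluorescence (ex 535/em 617 nm) monitored 10 min at RT; the rise in PI fluorescence taken as inner membrane permeabilization.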

Staphylococcus aureus [10] = assay: Antibacterial activity against methicillin-resistant Staphylococcus aureus ATCC 33591 assessed as induction of cytoplasmic membrane permeabilization measured within 5 mins by propidium iodide uptake assay; assay type: functional, organism-based; summary of the method: as §4
[11] = Hemolytic activity in human RBC up to 100 uM after 1 hr; assay type: ADME, cell-based; conditions: erythrocyte
Summary of the method: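 Incubated 1 h at 37 °C, then centrifuged and supernatant A540 read. % hemolysis calculated against no-compound wells and 1 vol% Triton X-100 wells taken as 100% lysis.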

Staphylococcus aureus [12] = assay: Antibacterial activity against methicillin-sensitive Staphylococcus aureus MTCC 737 assessed as growth inhibition by broth microdilution method; assay type: functional
Summary of the method: (§5)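 Broth microdilution per CLSI; compounds serially diluted in autoclaved water. Bacteria grown 6 h in suitable media, diluted to 10⁵ CFU/mL; compound added to bacterial suspension, incubated at 37 °C, OD600 read. Triplicate wells, experiment done at least twice; mean OD versus concentration sigmoidally fitted, MIC taken where OD equals no-bacteria control.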

Staphylococcus aureus [13] = assay: Bactericidal activity against methicillin-resistant Staphylococcus aureus ATCC 33591 assessed as log10 reduction of bacterial count at MIC measured over 24 hrs; assay type: functional
Summary of the method: (§6)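 MRSA in yeast-dextrose broth, starting inoculum 1.6 × 10^8 CFU/mL. […] Samples taken at 0, 1, 2, 3, 6 and 24 h, diluted 10-fold serially in saline and plated on yeast-dextrose agar. Colonies counted after 24 h at 37 °C; log10 CFU/mL reported.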

Staphylococcus aureus [14] = assay: Antibacterial activity against methicillin-resistant Staphylococcus aureus ATCC 33591 assessed as leakage of intracellular potassium ion at 10 uM measured for 10 mins by PBFI-AM dye-based spectrofluorometric analysis relative to control; assay type: functional; summary of the method: as §1
Staphylococcus aureus [15] = assay: Bactericidal activity against methicillin-resistant Staphylococcus aureus ATCC 33591 infected in 90% human whole blood at 3.6 uM after 3 hrs; assay type: functional, organism-based
Summary of the method: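 MRSA (30 μL of 10^6 CFU/mL in 0.9% saline) mixed with compound at 3.6 μM and 270 μL fresh human whole blood. Incubated 3 h at 37 °C.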

Enterococcus faecium [16] = assay: Antibacterial activity against vancomycin-sensitive Enterococcus faecium ATCC 19634 assessed as growth inhibition by broth microdilution method; assay type: functional; summary of the method: as §5
Staphylococcus aureus [17] = assay: Bactericidal activity against methicillin-resistant Staphylococcus aureus ATCC 33591 assessed as log10 reduction of bacterial count at 6 times MIC measured over 24 hrs; assay type: functional; summary of the method: as §6
[18] = Hemolytic activity in human RBC up to 1000 uM after 1 hr; assay type: ADME, cell-based; conditions: erythrocyte
Summary of the method: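 Centrifuged, supernatant A540 read. Controls: no compound and 1 vol % Triton X-100 (100% lysis); % hemolysis = (A − A0)/(Atotal − A0) × 100.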

Staphylococcus aureus [19] = assay: Antibacterial activity against methicillin-resistant Staphylococcus aureus ATCC 33591 infected in CD-1 mouse neutropenic thigh infection model assessed as reduction of bacterial burden in thigh at 12 mg/kg, iv bid administered as 12 hrs interval measured after 24 hrs; assay type: functional, organism-based; set-up: dose 12 mg/kg
Summary of the method: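 Neutropenic mouse thigh model: about 50 μL MRSA inoculum injected into the thigh. About 1 h later, iv treatment twice at 12 h intervals with saline, vancomycin or compound at 12 mg/kg. At 24 h, thigh homogenate dilutions plated and incubated overnight at 37 °C; titer expressed as log10 CFU/g thigh.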

With CCCCCCCCCCCCCC[N+](C)(C)CCCNC(=O)[C@H]1NC(=O)[C@H]2NC(=O)[C@H](NC(=O)[C@@H]3NC(=O)[C@H](CC(N)=O)NC(=O)[C@H](NC(=O)[C@@H](CC(C)C)NC)[C@H](O)c4ccc(c(Cl)c4)Oc4cc3cc(c4O[C@@H]3O[C@H](CO)[C@@H](O)[C@H](O)[C@H]3O[C@H]3C[C@](C)(N)[C@H](O)[C@H](C)O3)Oc3ccc(cc3Cl)[C@H]2O)c2ccc(O)c(c2)-c2c(O)cc(O)cc21.O=C([O-])C(F)(F)F the Activity (Enterococcus faecium [1]) was “Active”, the Activity (HeLa) was “Non-toxic” and the Ratio (Enterococcus faecium [2]) was 25. For the same molecule, the MIC (Staphylococcus aureus [3]) was 0.36 µM, the MIC (Staphylococcus aureus [4]) was 0.65 µM and the Activity (Staphylococcus aureus [5]) was “Active”. The Activity (Enterococcus faecium [6]) was “Dose-dependent effect”, the MIC (Enterococcus faecium [7]) was 0.7 µM and the Activity (Staphylococcus aureus [8]) was “Dose-dependent effect”. For the same molecule, the Activity (Enterococcus faecium [9]) was “Active”, the Activity (Staphylococcus aureus [10]) was “Dose-dependent effect” and the Activity [11] was “Non-toxic”. For the same molecule, the MIC (Staphylococcus aureus [12]) was 1.25 µM, the log10cfu (Staphylococcus aureus [13]) was over 5 and the Activity (Staphylococcus aureus [14]) was “Active”. The Activity (Staphylococcus aureus [15]) was “Active”, the MIC (Enterococcus faecium [16]) was 0.12 µM and the log10cfu (Staphylococcus aureus [17]) was over 5.

With CCCCCCCC[N+](C)(C)CCCNC(=O)[C@H]1NC(=O)[C@H]2NC(=O)[C@H](NC(=O)[C@@H]3NC(=O)[C@H](CC(N)=O)NC(=O)[C@H](NC(=O)[C@@H](CC(C)C)NC)[C@H](O)c4ccc(c(Cl)c4)Oc4cc3cc(c4O[C@@H]3O[C@H](CO)[C@@H](O)[C@H](O)[C@H]3O[C@H]3C[C@](C)(N)[C@H](O)[C@H](C)O3)Oc3ccc(cc3Cl)[C@H]2O)c2ccc(O)c(c2)-c2c(O)cc(O)cc21.O=C([O-])C(F)(F)F the Activity (Enterococcus faecium [1]) was “Active”, the Activity [18] was “Non-toxic” and the Activity (HeLa) was “Non-toxic”. The MIC (Staphylococcus aureus [3]) was 0.4 µM, the MIC (Staphylococcus aureus [4]) was 0.31 µM and the Activity (Staphylococcus aureus [5]) was “Active”. For the same molecule, the Activity (Enterococcus faecium [6]) was “Dose-dependent effect”, the MIC (Enterococcus faecium [7]) was 12.5 µM and the Activity (Staphylococcus aureus [8]) was “Dose-dependent effect”. For the same molecule, the Activity (Staphylococcus aureus [19]) was “Active”, the Activity (Enterococcus faecium [9]) was “Active” and the Activity (Staphylococcus aureus [10]) was “Dose-dependent effect”. The MIC (Staphylococcus aureus [12]) was 0.31 µM, the log10cfu (Staphylococcus aureus [13]) was 8 and the Activity (Staphylococcus aureus [14]) was 43%. For the same molecule, the Activity (Staphylococcus aureus [15]) was “Active”, the MIC (Enterococcus faecium [16]) was 0.15 µM and the log10cfu (Staphylococcus aureus [17]) was 3.

From ChEMBL document CHEMBL3259723, “Membrane active vancomycin analogues: a strategy to combat bacterial resistance” (J Med Chem, 2014)
